Measured values as given in ChEMBL document CHEMBL1147665, “Design, synthesis, and biological evaluation of 4-alkyliden-beta lactams: new products with promising antibiotic activity against resistant bacteria” (J Med Chem, 2006).
In brackets after ≈: the same amount, converted by molar mass.

What was measured:
Staphylococcus aureus [1] = experiment: Antibacterial activity against methicillin-susceptible Staphylococcus aureus; type: functional
How it was run: (§1)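 Broth microdilution MIC per CLSI guidelines in Mueller-Hinton broth: serial 2-fold dilutions, inoculum 5 × 10⁵ CFU/mL in equal volume, 35 °C for 16-20 h. MIC = lowest concentration with no visible turbidity. Recent clinical isolates (43 total, Gram-positive and Gram-negative); values given as MIC ranges, MIC₅₀ and MIC₉₀ per species.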

Streptococcus pneumoniae = experiment: Antibacterial activity against Streptococcus pneumoniae; type: functional; how it was run: as §1
Enterococcus = experiment: Antibacterial activity against Enterococcus spp; type: functional; how it was run: as §1
[2] = Viability of human TPC1 cell line at 128 uM after 21 hrs; type: cell-based; conditions: TPC1 cells, read-out: Activity
How it was run: (§2)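 Human TPC1 cells seeded at 40 000/well in supplemented DMEM, grown overnight at 37 °C, 5% CO₂. Fresh medium with compound (0-128 µM, 2-fold steps), six parallel wells per concentration and controls, exposed 3, 6 or 21 h. MTT (5 mg/mL stock diluted 1:15 in medium) for 3 h, acidified 2-propanol solubilization, OD 600 nm; viability relative to control.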

[3] = Viability of human TPC1 cell line at 32 uM after 21 hrs; type: cell-based; conditions: TPC1 cells, read-out: Activity; how it was run: as §2
Haemophilus influenzae = experiment: Antibacterial activity against Haemophilus influenzae; type: functional; how it was run: as §1
[4] = test system: Staphylococcus epidermidis; experiment: Antibacterial activity against Staphylococcus epidermidis; type: functional; how it was run: as §1
Staphylococcus aureus [5] = experiment: Antibacterial activity against methicillin-resistant Staphylococcus aureus; type: functional
How it was run: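 Clinical isolates (3 MRSA in a 43-strain panel). Broth microdilution per CLSI, serial 2-fold dilutions in Mueller-Hinton broth, inoculum 5 × 10⁵ CFU/mL, 35 °C for 16-20 h. MIC = lowest concentration with no visible turbidity; reported as MIC range, MIC₅₀ and MIC₉₀ across isolates.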

Streptococcus pyogenes = experiment: Antibacterial activity against Streptococcus pyogenes; type: functional; how it was run: as §1
[6] = Viability of human TPC1 cell line at 128 uM after 3 hrs; type: cell-based; conditions: TPC1 cells, read-out: Activity; how it was run: as §2
[7] = Viability of human TPC1 cell line at 8 uM after 21 hrs; type: cell-based; conditions: TPC1 cells, read-out: Activity; how it was run: as §2

| SMILES | MIC50 (Staphylococcus aureus [1]) [mg/L] | MIC90 (Staphylococcus aureus [1]) [mg/L] | MIC50 (Streptococcus pneumoniae) [mg/L] | MIC90 (Streptococcus pneumoniae) [mg/L] | MIC50 (Enterococcus) [mg/L] | MIC90 (Enterococcus) [mg/L] | viability at 21 h, 128 µM [2] [%] | viability at 21 h, 32 µM [3] [%] | MIC50 (Haemophilus influenzae) [mg/L] | MIC90 (Haemophilus influenzae) [mg/L] | MIC50 [4] [mg/L] | MIC90 [4] [mg/L] | MIC50 (Staphylococcus aureus [5]) [mg/L] | MIC90 (Staphylococcus aureus [5]) [mg/L] | MIC50 (Streptococcus pyogenes) [mg/L] | MIC90 (Streptococcus pyogenes) [mg/L] | viability at 3 h, 128 µM [6] [%] | viability at 21 h, 8 µM [7] [%] |
| --- | --- | --- | --- | --- | --- | --- | --- | --- | --- | --- | --- | --- | --- | --- | --- | --- | --- | --- |
| COc1cc(C(=O)O[C@H](C)[C@H]2C(=O)N/C2=C\C(=O)OCc2ccccc2)cc(OC)c1O | 16 (≈ 36.2 µM) | 128 (≈ 290 µM) | 128 (≈ 290 µM) | 128 (≈ 290 µM) | 128 (≈ 290 µM) | > 128 | 64 | 81 | 64 (≈ 145 µM) | 128 (≈ 290 µM) | 2 (≈ 4.53 µM) | 64 (≈ 145 µM) | 32 (≈ 72.5 µM) | 64 (≈ 145 µM) | 128 (≈ 290 µM) | 128 (≈ 290 µM) | – | – |
| O=C(/C=C1\NC(=O)[C@@H]1Cl)OCc1ccccc1 | 8 (≈ 31.8 µM) | 16 (≈ 63.6 µM) | 128 (≈ 509 µM) | 128 (≈ 509 µM) | 16 (≈ 63.6 µM) | 16 (≈ 63.6 µM) | 23 | – | 1 (≈ 3.97 µM) | 2 (≈ 7.95 µM) | 8 (≈ 31.8 µM) | 32 (≈ 127 µM) | 16 (≈ 63.6 µM) | 32 (≈ 127 µM) | 32 (≈ 127 µM) | 128 (≈ 509 µM) | 48 | 81 |
| CCOC(=O)/C=C1\NC(=O)[C@@H]1Cl | 32 (≈ 169 µM) | 64 (≈ 338 µM) | 128 (≈ 675 µM) | 128 (≈ 675 µM) | > 128 | > 128 | – | – | 32 (≈ 169 µM) | 32 (≈ 169 µM) | 16 (≈ 84.4 µM) | 32 (≈ 169 µM) | 128 (≈ 675 µM) | 128 (≈ 675 µM) | 128 (≈ 675 µM) | 128 (≈ 675 µM) | – | – |
| CCOC(=O)/C=C1/NC(=O)[C@@H]1[C@@H](C)O[Si](C)(C)C(C)(C)C | > 128 | > 128 | 128 (≈ 408 µM) | 128 (≈ 408 µM) | > 128 | > 128 | – | – | 128 (≈ 408 µM) | 128 (≈ 408 µM) | 128 (≈ 408 µM) | 128 (≈ 408 µM) | 128 (≈ 408 µM) | – | 128 (≈ 408 µM) | 128 (≈ 408 µM) | – | – |
| C[C@@H](O)[C@H]1C(=O)N2C(C(=O)O)=C(S[C@@H]3CN[C@H](C(=O)N(C)C)C3)[C@H](C)[C@H]12 [MEROPENEM] | < 0.06 | < 0.06 | < 0.06 | 2 (≈ 5.22 µM) | 2 (≈ 5.22 µM) | > 128 | – | – | < 0.06 | < 0.06 | < 0.12 | 64 (≈ 167 µM) | 32 (≈ 83.4 µM) | 32 (≈ 83.4 µM) | < 0.06 | < 0.06 | – | – |
